In ChEMBL document CHEMBL3044828, “Synthesis of 1-acyl-3-isopropenylbenzimidazolone derivatives and their activity against Botrytis cinerea” (J Agric Food Chem, 2010):
In brackets after ≈: the same amount, converted by molar mass.

Test system: Botrytis cinerea
Assay: Fungicidal activity against Botryotinia fuckeliana assessed as inhibition of spore germination at 25 degC after 6 hr by microscopic analysis
Format: functional, organism-based
Outline: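 B. cinerea strain from a university plant disease institute, grown 2 weeks at 20 °C on PDA; conidia scraped into sterile water, filtered through cheesecloth, suspended in 0.1% Tween 20 and adjusted to 1.0 × 10⁶ spores/mL. Samples taken up in methanol and diluted in sterile water to a concentration series (methanol <1% final); 1% methanol control. 10 μL spore–sample aliquots on glass slides in triplicate, moist chamber, germination scored microscopically.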

| Compound | IC50 |
| --- | --- |
| C=C(C)n1c(=O)n(C(=O)c2ccco2)c2ccccc21 | 104 µg/mL (≈ 387 µM) |
| C=C(C)n1c(=O)n(C(=O)c2ccncc2)c2ccccc21 | 152 µg/mL (≈ 544 µM) |
| C=C(C)n1c(=O)n(C(=O)CCCCC)c2ccccc21 | 129 µg/mL (≈ 475 µM) |
| C=C(C)n1c(=O)n(C(=O)C(C)C)c2ccccc21 | 134 µg/mL (≈ 548 µM) |
| C=C(C)n1c(=O)n(C(=O)C(CC)CC)c2ccccc21 | 277 µg/mL (≈ 1020 µM) |
| C=C(C)n1c(=O)n(C(=O)CCC(C)C)c2ccccc21 | 335 µg/mL (≈ 1230 µM) |
| C=C(C)n1c(=O)n(C(=O)Cc2ccccc2)c2ccccc21 | 168 µg/mL (≈ 576 µM) |
| C=C(C)n1c(=O)n(C(=O)Cc2ccc(Cl)cc2)c2ccccc21 | 17.3 µg/mL (≈ 52.8 µM) |
| C=C(C)n1c(=O)n(C(=O)Cc2ccc3ccccc3c2)c2ccccc21 | > 500 µg/mL |
| C=C(C)n1c(=O)n(C(=O)CCc2ccccc2)c2ccccc21 | 126 µg/mL (≈ 410 µM) |
| C=C(C)n1c(=O)n(C(=O)C(CC)c2ccccc2)c2ccccc21 (configuration not stated) | 186 µg/mL (≈ 580 µM) |
| C=C(C)n1c(=O)n(C(=O)Cc2ccc(OC)cc2)c2ccccc21 | 118 µg/mL (≈ 366 µM) |
| C=C(C)n1c(=O)n(C(=O)COc2ccccc2)c2ccccc21 | 303 µg/mL (≈ 983 µM) |
| C=C(C)n1c(=O)n(C(=O)COc2ccc(Cl)cc2)c2ccccc21 | 108 µg/mL (≈ 315 µM) |
| C=C(C)n1c(=O)n(C(=O)CCCc2c[nH]c3ccccc23)c2ccccc21 | 302 µg/mL (≈ 839 µM) |
| C=CC(=O)n1c(=O)n(C(=C)C)c2ccccc21 | 32.2 µg/mL (≈ 141 µM) |
| C=C(C)C(=O)n1c(=O)n(C(=C)C)c2ccccc21 | 64 µg/mL (≈ 264 µM) |
| C=C(C)n1c(=O)n(C(=O)c2ccccc2)c2ccccc21 | 81.9 µg/mL (≈ 294 µM) |
| C=C(C)n1c(=O)n(C(=O)c2ccc([N+](=O)[O-])cc2)c2ccccc21 | 93.3 µg/mL (≈ 289 µM) |
| C=C(C)n1c(=O)n(C(=O)c2ccccc2[N+](=O)[O-])c2ccccc21 | 442 µg/mL (≈ 1370 µM) |
| C=C(C)n1c(=O)n(C(=O)c2ccc(Cl)cc2)c2ccccc21 | 66.8 µg/mL (≈ 214 µM) |
| C=C(C)n1c(=O)n(C(=O)c2ccccc2Cl)c2ccccc21 | 17.2 µg/mL (≈ 54.9 µM) |
| C=C(C)n1c(=O)n(C(C)=O)c2ccccc21 | > 500 µg/mL |
| C=C(C)n1c(=O)n(C(=O)CC)c2ccccc21 | > 500 µg/mL |
| C=C(C)n1c(=O)n(C(=O)CCC)c2ccccc21 | > 500 µg/mL |
| C=C(C)n1c(=O)n(C(=O)CCCC)c2ccccc21 | 254 µg/mL (≈ 984 µM) |
| Cc1cc(C)nc(Nc2ccccc2)n1 [PYRIMETHANIL] | 209 µg/mL (≈ 1050 µM) |
